Series [1] concerns the target T1, Phosphotyrosine-protein phosphatase PTPB (Mycobacterium tuberculosis) (UniProt P96830).
T1 sequence (whole entry): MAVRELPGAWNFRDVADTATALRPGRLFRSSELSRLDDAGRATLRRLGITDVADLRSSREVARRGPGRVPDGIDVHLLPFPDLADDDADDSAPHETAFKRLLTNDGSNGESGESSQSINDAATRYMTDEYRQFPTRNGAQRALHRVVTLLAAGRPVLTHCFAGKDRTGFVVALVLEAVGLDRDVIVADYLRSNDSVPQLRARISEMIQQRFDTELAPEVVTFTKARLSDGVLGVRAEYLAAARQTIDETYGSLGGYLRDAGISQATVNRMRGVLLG
The series can be described thus: Inhibition of Mycobacterium tuberculosis N-terminal His6-tagged PTPB at 20 uM using pNPP as substrate.

Series [2] deals with T2, Phosphotyrosine-protein phosphatase PTPB (Mycobacterium tuberculosis, UniProt P96830).
T2 sequence (P96830 whole entry): T1 sequence (whole entry)
The series can be described thus: Inhibition of Mycobacterium tuberculosis N-terminal His6-tagged PTPB.

The target in series [3] is T2, Phosphotyrosine-protein phosphatase PTPB. The series can be described thus: Inhibition of Mycobacterium tuberculosis N-terminal His6-tagged PTPB preincubated with compound for 30 mins before pNPP substrate addition by microplate spectrophotometer analysis.
For series [4] the target is unchanged. The series can be described thus: Competitive inhibition of Mycobacterium tuberculosis N-terminal His6-tagged PTPB assessed as production of p-nitrophenol from pNPP substrate by Lineweaver-Burk plot analysis.
The target in series [5] is T1, Phosphotyrosine-protein phosphatase PTPB (Mycobacterium tuberculosis). Put plainly: Inhibition of Mycobacterium tuberculosis PTPB expressed in mouse RAW 264.7 cells assessed as restoration of IFN gamma-induced ERK1/ERK2 phosphorylation after 30 mins by Western blotting. Type of series: cell-based. The essentials: (§1)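 RAW 264.7 macrophages (DMEM, 10% FBS, 37°C, 5% CO₂) stably expressing HA-tagged mPTPB (electroporation, G418 0.5 mg/ml selection 2 weeks). Cells at 80% confluency lysed in Triton X-100 buffer with phosphatase/protease inhibitors; pERK1/2 detected by western blot.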
(In general: A western blot detects proteins with antibodies after separation by electrophoresis.)

The target of series [6] is T2, Phosphotyrosine-protein phosphatase PTPB. The series can be described thus: Inhibition of Mycobacterium tuberculosis PTPB expressed in Escherichia coli after 5 mins by microplate spectrophotometer analysis.
The target in series [7] is T1, Phosphotyrosine-protein phosphatase PTPB (Mycobacterium tuberculosis). The series can be described thus: Inhibition of Mycobacterium tuberculosis PTPB expressed in mouse RAW 264.7 cells assessed as restoration of IFN gamma-induced ERK1/ERK2 phosphorylation at 10 uM after 30 mins by Western blotting. Type of series: cell-based. The essentials: as §1
Series [8] has as its system Mycobacterium tuberculosis. Put plainly: Antimycobacterial activity against Mycobacterium tuberculosis H37Rv after 7 days by microplate alamar blue assay. As to conditions: 168 h. The format is functional. The essentials:
(§2)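 MABA read-out after 7 day incubation in Middlebrook 7H12 medium against replicating M. tuberculosis cultures.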
For orientation: Alamar Blue is a resazurin reagent that responds to reducing activity.

The test system of series [9] is J774.A1. The series can be described thus: Cytotoxicity at mouse J774A1 cells up to 100 uM after 72 hrs by MTS assay. Type of series: cell-based. As to conditions: j774.a1, 72 h. The essentials: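 J774A.1 cells exposed 72 h; viability from MTS conversion to formazan.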
In general terms: Tetrazolium assays rely on reduction of a dye to a coloured formazan, in cell work by metabolically active cells.

The test system of series [10] is Mycobacterium tuberculosis. The series can be described thus: Antimycobacterial activity against Mycobacterium tuberculosis Erdman ATCC 35801 after 7 days by microplate alamar blue assay. Conditions: Erdman ATCC 35801, 168 h. The format is functional. The procedure, abridged:
as §2

The test system of series [11] is Mycobacterium tuberculosis. Put plainly: Potentiation of IFN-gamma-induced antimycobacterial activity against Mycobacterium tuberculosis Erdman ATCC 35801 infected in mouse J774A.1 cells assessed as decrease in bacterial load at 10 uM after 7 days. The format is functional, organism-based. The procedure, abridged: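 J774A.1 macrophages on cover slips infected 1 h at 37°C with M. tuberculosis Erdman (1-3 x10⁵ CFU/ml), rinsed, 16 h at 37°C/5% CO₂, then compound 10 µM with amikacin and IFN-γ 50 U/mL; triplicates. After 7 days cells lysed with 0.25% SDS, dilutions plated on 7H11 agar, colonies counted after 2-3 weeks.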

In series [12] the target is T2, Phosphotyrosine-protein phosphatase PTPB. The series can be described thus: Non-competitive inhibition of Mycobacterium tuberculosis N-terminal His6-tagged PTPB assessed as production of p-nitrophenol from pNPP substrate by Lineweaver-Burk plot analysis.
In series [13] the target is T1, Phosphotyrosine-protein phosphatase PTPB (Mycobacterium tuberculosis). Conditions: RAW, 5 to 10 uM.
The target is the same in series [14]. The series can be described thus: Inhibition of Mycobacterium tuberculosis PTPB expressed in mouse RAW 264.7 cells assessed as restoration of IFN gamma-induced ERK1/ERK2 phosphorylation at 15 uM after 30 mins by Western blotting. The format is cell-based. The essentials: as §1

28 compounds from ChEMBL document CHEMBL1773067 can be followed below.

The source made the active and inactive calls. The calls are words filed in the database; no cut-off is given here.

Consider `CC(NC(=O)C(=O)NCc1ccco1)C(c1cccs1)N1CCN(C)CC1` (configuration not stated), for which the inhibition entry in [1] was “inactive”.
Consider `O=C1Nc2ccc(S(=O)(=O)N(CCO)CCO)c3cccc1c23`, for which the inhibition entry in series [1] was “inactive”.
Still for that read-out and setting: in the case of `O=C1Nc2ccc(S(=O)(=O)N3CCOCC3)c3cccc1c23` it was “inactive”.
What is called IC50 is the concentration at which inhibition is half-maximal. For `CCCCCCCOC(=O)c1c(C)oc2ccc(NS(=O)(=O)c3ccc4c5c(cccc35)C(=O)N4)cc12`, the IC50 is 19.5 µM in series [2] and 22.8 µM in series [3].
Take `Cc1ccccc1NS(=O)(=O)c1ccc2c3c(cccc13)C(=O)N2`: the inhibition result in series [1] was “inactive”.
`CC(NS(=O)(=O)c1ccc2c3c(cccc13)C(=O)N2)C1C2CC3CC(C2)CC1C3` (configuration not stated): in [1], the inhibition entry is “inactive”.
Regarding `CC(NC(=O)C(=O)NCCc1c[nH]c2ccccc12)C(c1cccs1)N1CCN(c2ccc(F)cc2)CC1` (configuration not stated), the IC50 stood at 12.1 µM in [2] and 17.5 µM in [3].
With `COc1ccc(N2CCN(C(c3cccs3)C(C)NC(=O)C(=O)N3CCCC3)CC2)cc1` (configuration not stated), the inhibition result in series [1] is “inactive”.
`CCCCCOC(=O)c1c(C)oc2ccc(NS(=O)(=O)c3ccc4c5c(cccc35)C(=O)N4)cc12`: the values for the IC50 in series [2] and in series [3] were 21.1 µM and 20.8 µM, respectively.
For `O=C1Nc2ccc(S(=O)(=O)Nc3cc(Cl)c(O)c4ccccc34)c3cccc1c23`, the IC50 in series [2] is 15.5 µM; in series [3] it was 12.8 µM.
Usually Ki stands for a dissociation constant, usually derived from enzyme kinetics or from competition with a known ligand. On to `CC(NC(=O)C(=O)NCc1cccnc1)C(c1cccs1)N1CCN(c2ccc(F)cc2)CC1` (configuration not stated), for which the IC50 turned out to be 9.1 µM in series [2], 11.5 µM in series [6] and 14 µM in series [3]. Further, in series [4], the Ki worked out at 4 µM. In [5], the inhibition entry was “Dose-dependent effect”.
As to `CCN1CCN(C(c2cccs2)C(C)NC(=O)C(=O)N2CCOCC2)CC1` (configuration not stated), the inhibition entry in [1] is “inactive”.
For the compound `CC(NC(=O)C(=O)N1CCCCC1)C(c1cccs1)N1CCN(C)CC1` (configuration not stated), in [1], the inhibition entry was “inactive”.
As for `NS(=O)(=O)c1ccc2c3c(cccc13)C(=O)N2`, the inhibition entry in series [1] and in [7] was “inactive” in each case.
As for `O=C1Nc2ccc(S(=O)(=O)Nc3ccc4oc5c(c4c3)CCCC5)c3cccc1c23`, the IC50 came out at 10.3 µM in series [2] and 10.8 µM in series [3].
Broadly, the MIC is the lowest concentration found to suppress growth. Read a high MIC as a need for much substance. On to `COc1ccc(N2CCN(C(c3cccs3)C(C)NC(=O)C(=O)NCc3ccco3)CC2)cc1` (configuration not stated), for which the values for the IC50 in [2], in series [6] and in [3] were 4.8 µM, 5.6 µM and 6.3 µM, respectively. Besides, the Ki in series [4] was found to be 3.2 µM. Besides, the MIC in [8] and in [10] was over 100 µM each time. Further, the inhibition result in [5] is “Dose-dependent effect”. Moreover, in series [9], the Activity entry is listed as “Non-toxic”. For the same compound, the outcome in series [11] was Active.
With `COc1ccccc1CNC(=O)C(=O)NC(C)C(c1cccs1)N1CCN(c2ccc(F)cc2)CC1` (configuration not stated), the half-maximal inhibitory concentration (IC50) in [2] is 11.4 µM; in series [3], 15.8 µM.
With `CCN1CCN(C(c2cccs2)C(C)NC(=O)C(=O)NCCc2c[nH]c3ccccc23)CC1` (configuration not stated), in [1], the inhibition entry was “inactive”.
For `Cc1cccc(NS(=O)(=O)c2ccc3c4c(cccc24)C(=O)N3)c1C`, in [1], the inhibition result is “inactive”.
The same measure, in the same setting: in the case of `CC(NC(=O)C(=O)N1CCCCC1)C(c1cccs1)N1CCN(c2ccc(F)cc2)CC1` (configuration not stated) it was “inactive”; in that of `Cc1oc2ccc(NS(=O)(=O)c3ccc4c5c(cccc35)C(=O)N4)cc2c1C(=O)OC(C)C`, “inactive”.
For the compound `O=C1Nc2ccc(S(=O)(=O)NCc3ccccc3)c3cccc1c23`, in series [1], the inhibition entry was “inactive”.
As to `CC(NC(=O)C(=O)NCc1ccc2c(c1)OCO2)C(c1cccs1)N1CCN(c2ccccc2)CC1` (configuration not stated), the IC50 in [2] is 30.4 µM; in series [3], 25.1 µM.
In the case of `O=C1Nc2ccc(S(=O)(=O)NCCO)c3cccc1c23`, the inhibition entry in series [1] was “inactive”.
As to `CCCCc1ccc(NS(=O)(=O)c2ccc3c4c(cccc24)C(=O)N3)cc1`, the IC50 in series [2] amounted to 1.2 µM; in [6] it was 1.3 µM; in series [3], 1.4 µM. Moreover, the MIC in series [8] and in series [10] was over 100 µM in each case. In addition, the Ki in series [12] turned out to be 1.1 µM. Also, the Activity result in series [9] is recorded as “Non-toxic”. The result in series [11] was Active. Further, the inhibition result in series [13] was “Active”.
Consider `CNS(=O)(=O)c1ccc2c3c(cccc13)C(=O)N2`, for which, in series [1], the inhibition entry was “inactive”.
For the compound `COc1ccc(N2CCN(C(c3cccs3)C(C)NC(=O)C(=O)N3CCCCC3)CC2)cc1` (configuration not stated), the inhibition result in series [1] and in series [14] was “inactive” each time.
On to `CC(NC(=O)C(=O)N1CCCCC1)C(c1cccs1)N1CCN(c2ccccc2)CC1` (configuration not stated), for which the inhibition result in [1] is “inactive”.
